Screening data: PubChem BioAssay, several laboratories
Mdm2-MdmX inh = inhibitors of human Mdm2-MdmX association, primary screen, cell-based, luminescence, split luciferase, SaOS-2, uHTS | inhibition, % at 8 µM | SaOS-2 split-luciferase Mdm2/MdmX complementation | Protein Mdm4 (Homo sapiens) + E3 ubiquitin-protein ligase Mdm2 (Homo sapiens), … | AID 485346, 2010 | actives 3% (n = 330,000);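 active means inhibition of at least 50% at 8 µM in the primary screen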
UPR XBP1 act = activators of adaptive XBP1 UPR arm, primary screen, cell-based, CHO-XBP1 luciferase reporter, luminescence, uHTS | activation, % at 20 µM | AID 463104, 2010 | IRE1-XBP1 UPR activation; percent of tunicamycin response, DMSO as zero | actives 0.33% (n = 330,000);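 active means versus positive control, 20 µM dose yields 30% or more activation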;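 further: 100% = tunicamycin at 10 µg/mL and 0% = DMSO only wells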
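Material: CHO cell line with stable XBP1 luciferase reporter; schedule: 16-18 h cell attachment at 37 °C, then 6 h compound exposure; signal: glow luminescence from Steady-Glo reagent; medium: serum-containing F12 medium, 10% FBS; benchmarks: tunicamycin 10 µg/mL and vehicle-only wells; read-out: percent activation relative to tunicamycin reference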
CHOP UPR activ = activators of apoptotic CHOP UPR arm, primary screen, cell-based, CHO-CHOP luciferase reporter, luminescence, uHTS | UPR activation; percent of tunicamycin response over DMSO baseline | actives 0.34% (n = 330,000) | activation, % at 10 µM;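 active means at 10 µM dose, activation of 40% or more, normalized to positive control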;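 further: 100% = tunicamycin at 10 µg/mL and 0% = DMSO alone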
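Dosing – one dose, 10 µM in 0.5% DMSO · System – CHO-CHOP cells, stable luciferase reporter of PERK-eIF2a-CHOP signalling · Input – 500 cells/well · Control set – tunicamycin 10 µg/mL final as positive, DMSO-only wells as negative · Timing – 6 h compound treatment, 37 °C · Measure – % activation vs tunicamycin · Technique – luminescence read with Steady-Glo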
ABHD5 PLIN5 PPI = ABHD5-PLIN5 interaction inhibitors, primary screen, cell lysate, split luciferase complementation, luminescence | AID 602281, 2012 | Split G. princeps luciferase complementation, 4 h | actives 0.78% (n = 360,000) | inhibition, % at 4 µM;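 active means inhibition above the mean inhibition across every tested compound plus 3 SD, cut at about 22% in these data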;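 further: 0% = DMSO only wells and the 100% control is not disclosed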
Target sequence (Q00G26 whole entry, looked up): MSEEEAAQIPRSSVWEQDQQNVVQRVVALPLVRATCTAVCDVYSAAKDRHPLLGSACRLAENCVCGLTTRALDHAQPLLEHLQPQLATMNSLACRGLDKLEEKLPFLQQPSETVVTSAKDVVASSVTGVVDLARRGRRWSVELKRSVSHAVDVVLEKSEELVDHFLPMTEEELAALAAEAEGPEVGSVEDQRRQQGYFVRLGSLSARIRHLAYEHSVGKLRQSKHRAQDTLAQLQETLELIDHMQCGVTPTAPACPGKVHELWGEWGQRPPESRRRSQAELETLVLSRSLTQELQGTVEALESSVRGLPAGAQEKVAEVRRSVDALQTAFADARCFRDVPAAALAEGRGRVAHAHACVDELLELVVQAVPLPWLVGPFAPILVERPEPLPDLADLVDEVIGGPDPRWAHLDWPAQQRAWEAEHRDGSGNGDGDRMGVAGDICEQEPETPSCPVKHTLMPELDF
Target sequence (Q8WTS1 whole entry, looked up): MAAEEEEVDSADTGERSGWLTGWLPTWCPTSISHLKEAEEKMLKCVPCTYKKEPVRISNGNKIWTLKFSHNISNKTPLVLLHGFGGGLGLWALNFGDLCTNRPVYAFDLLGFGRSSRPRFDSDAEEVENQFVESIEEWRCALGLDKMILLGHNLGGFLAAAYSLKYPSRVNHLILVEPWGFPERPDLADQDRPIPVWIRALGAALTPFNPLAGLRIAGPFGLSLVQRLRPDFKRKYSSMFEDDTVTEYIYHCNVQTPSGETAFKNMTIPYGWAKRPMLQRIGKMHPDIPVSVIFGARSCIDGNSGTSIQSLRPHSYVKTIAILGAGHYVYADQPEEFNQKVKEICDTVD
Exocytosis inh = LAMP-1 surface exposure blockers, TALL-104 cells – cell-based, flow cytometry, MLPCN library, primary screen; inhibition, % at 10 µM; actives 0.66% (n = 360,000); AID 651702, 2012; TALL-104 LAMP-1 surface exposure; cells stimulated with thapsigargin and PMA;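 active means inhibition above about 55%, limit read from the data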
Mdm2 MdmX conf = Mdm2-MdmX complex disruptors, retested hits, confirmation, luminescence, single concentration; shares compounds with Mdm2-MdmX inh; Mdm2-MdmX binding, luminescent assay; AID 489028, 2010; actives 55% (n = 10,000); inhibition, % at 8 µM; in the data active means inhibition above about 40%
FLuc counter = full-length luciferase signal inhibition, confirmation, counter-screen for Mdm2/MdmX interaction inhibitor project, cell-based, single concentration, SaOS-2. shares compounds with Mdm2-MdmX inh. AID 504607, 2011. SaOS-2 full-length luciferase counterscreen, luminescence. actives 77% (n = 6,200). inhibition, % at 8 µM;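 active means mean inhibition at 8 µM reaching about 37%, which flags the compound as non-specific, limit read from the data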;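 further: p53-null SaOS-2 cells with luciferase driven by a doxycycline-inducible promoter; compound on cells about two nights before reading with doxycycline added after day one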
Active calls of the source: *; / = no result given. Only some compounds are listed: those with a hit (about 4% of all), similar ones and a draw of the others.

SMILES	Mdm2-MdmX inh	UPR XBP1 act	CHOP UPR activ	ABHD5 PLIN5 PPI	Exocytosis inh	Mdm2 MdmX conf	FLuc counter
CCCN1C(=O)/C(=C/c2c(N3CCNC(=O)C3CC(=O)OCC)nc3c(C)cccn3c2=O)SC1=S (configuration not stated)	74*	-1	7	-1	10	68*	74*
CCOc1ccc(S(=O)(=O)N(C)CC(=O)N2CCCC2)cc1	-15	-3	1	-20	3	/	/
CCOC(=O)c1cccc(Nc2nc(-c3cccnc3)nc3ccccc23)c1	70*	19	10	-6	0	36	/
COc1ccccc1C1CC(=O)Nc2cc3c(cc21)OCCO3 (configuration not stated)	55*	8	-1	-5	4	59*	64*
CC(C)(C)NC(=O)CC1C[C@H](C(=O)N2CCCCC2)[C@@]2(CCc3ccccc3)c3[nH]c4ccccc4c3CCN2C1=O (some centres not stated)	62*	3	7	-5	1	50*	70*
CS(=O)(=O)c1ccc2nc(NC(=O)CCS(=O)(=O)c3ccccc3)sc2c1	78*	-2	2	2	-8	73*	84*
Cc1cccc(NC(=O)c2nc[nH]c2C(=O)NCCCNC(=O)c2[nH]cnc2C(=O)Nc2cccc(C)c2)c1	73*	9	10	2	1	63*	43*
Cc1oc(-c2ccc(Cl)cc2)nc1CN1CCC(C(=O)NCCCN2CCCC(C)C2)CC1 (configuration not stated)	100*	0	3	3	2	96*	21
Cc1ccc(NC(=O)CN2CCOCC2)cc1Cl	15	0	2	-2	-2	/	/
N#CC(C#N)=c1ccc2c(c1)N1C3=C(CCCC3)CC3CCCCC31N=2 (configuration not stated)	67*	6	0	-10	64*	46*	38*
COCCn1c(C)cc(C2=NNC(=Nc3ccc(Cl)cc3Cl)SC2)c1C	29	0	0	-5	4	/	/
Cc1ccc(C(C)C)c(OC/C(O)=C(\C#N)c2nc3ccccc3[nH]2)c1	59*	-2	0	-1	3	32	/
CC(=O)Nc1ccc(NC(=O)CCNC(=O)c2ccccc2Cl)cc1	-1	-3	1	-4	-2	/	/
O=[N+]([O-])c1ccc(NN=Cc2cccc3ccccc23)cc1	/	/	/	-1	13	/	/
CC(NCc1ccc(OCc2ccc(Cl)cc2)cc1)C(O)c1ccccc1 (configuration not stated)	100*	27	6	18	67*	60*	52*
CN1CCN(CCCCOc2ccccc2C=O)CC1	13	0	-1	5	-2	/	/
Cc1ccc(S(=O)(=O)c2c(C)nn(C(C)(C)C)c2OC(=O)c2ccc(Br)o2)cc1	89*	3	9	-1	0	60*	29
O=C(c1ccncc1)N1N=C(c2ccc(Br)cc2)CC1c1ccccc1O (configuration not stated)	43	6	1	1	28	/	/
COc1ccc(CC(=O)Nc2ccc(OC)c(NC(=O)c3ccco3)c2)cc1	-21	-1	0	6	1	/	/
CCOC(=O)Cn1cnc2c(C#N)c3n(c2c1=O)CCCCC3	26	-5	-1	1	1	/	/
CC(C)N(C(=O)[C@H]1C[C@H](CC(=O)NCCCN(C)C)C(=O)N2CCc3c([nH]c4cc(-c5ccco5)ccc34)[C@]12C)C(C)C	63*	3	5	19	4	23	/
FC(F)(F)c1cc(CCN2CCNC[C@@H]2c2ccccc2)cc(C(F)(F)F)c1	31	6	-2	1	-4	/	/
CC(=O)Oc1c(C)cc(Cl)cc1C(=O)Nc1ccc([N+](=O)[O-])cc1Cl	99*	14	34	2	27	81*	28
